Test results from ChEMBL document CHEMBL2151003, “Synthesis and antitumor activity of ring A modified glycyrrhetinic acid derivatives” (Eur J Med Chem, 2011).
Active and inactive are the calls of the source. The calls are words filed in the database; no cut-off is given here.

Key:
[1] = Cytotoxicity against human A253 cells after 96 hrs by SRB assay; type: functional, cell-based
How it was run: (§1)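 Monolayer cultures in RPMI 1640 with 10% heat-inactivated FBS and penicillin/streptomycin, 37 °C, 5% CO2. Exponentially growing cells were seeded, then treated 24 h later with serial dilutions (0–30 µM; DMSO or DMF ≤0.5% final) for 96 h. Cells were fixed with 10% TCA at 4 °C, stained with 0.4% SRB and solubilized in 10 mM Tris base; A570 was read. IC50 came from semi-log dose–response curves, ≥3 independent experiments.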

[2] = system: A549; test: Cytotoxicity against human A549 cells after 96 hrs by SRB assay; type: functional, cell-based; how it was run: as §1
[3] = system: A549; test: Induction of apoptosis in human A549 cells assessed as appearance of green fluorescent cells at 8 uM after 24 to 48 hrs by acridine orange/ethidium bromide staining based fluorescence microscopy; type: functional, cell-based
How it was run: (§2)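 Approx. 500,000 A549 cells per flask were grown 24 h, then exposed to compound-containing medium for 24–48 h. Cells from the supernatant were pelleted, washed and resuspended in PBS, mixed with AO/EB and examined by fluorescence microscopy. Green fluorescence was scored as apoptotic and red nuclei as necrotic; the read-out is qualitative.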

[4] = system: DLD-1; test: Cytotoxicity against human DLD1 cells after 96 hrs by SRB assay; type: functional, cell-based; how it was run: as §1
[5] = system: 8505C; test: Cytotoxicity against human 8505C cells after 96 hrs by SRB assay; type: functional, cell-based; how it was run: as §1
[6] = Cytotoxicity against human Lipo cells after 96 hrs by SRB assay; type: functional, cell-based; how it was run: as §1
[7] = Cytotoxicity against human 518A2 cells after 96 hrs by SRB assay; type: functional, cell-based; how it was run: as §1
[8] = system: A549; test: Induction of apoptosis in human A549 cells assessed as apoptotic effect at 8 uM after 24 to 48 hrs by trypan blue cell counting analysis; type: functional
How it was run: (§3)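 A549 cells (approx. 500,000 per flask) were grown 24 h, then given compound-containing medium for about 24–48 h. Collected cells were pelleted, washed in PBS and mixed 1:1 with 0.4% trypan blue in PBS, pH 7.2. An automated counter distinguished cells with intact and with damaged membranes. Results are % apoptosis ± standard error, 6 experiments each.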

[9] = system: HCT-116; test: Cytotoxicity against human HCT116 cells after 96 hrs by SRB assay; type: functional, cell-based; how it was run: as §1
[10] = system: HCT-8; test: Cytotoxicity against human HCT8 cells after 96 hrs by SRB assay; type: functional, cell-based
How it was run: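 Monolayers in RPMI 1640 with 10% heat-inactivated FBS and penicillin/streptomycin, 37 °C, 5% CO2. Seeded day 0 and exposed 24 h later to serial dilutions (0–30 µM; DMSO or DMF ≤0.5% final) for 96 h. Cells were then fixed with 10% TCA at 4 °C, stained with 0.4% SRB, washed with 1% acetic acid and dissolved in 10 mM Tris, and A570 was read. IC50 from semi-log dose–response curves, ≥3 independent experiments.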

[11] = system: MCF7; test: Cytotoxicity against human MCF7 cells after 96 hrs by SRB assay; type: functional, cell-based; how it was run: as §1
[12] = system: HT-29; test: Cytotoxicity against human HT-29 cells after 96 hrs by SRB assay; type: functional, cell-based; how it was run: as §1
[13] = system: SW-1736; test: Cytotoxicity against human SW1736 cells after 96 hrs by SRB assay; type: functional, cell-based; how it was run: as §1
[14] = system: A-431; test: Cytotoxicity against human A431 cells after 96 hrs by SRB assay; type: functional, cell-based; how it was run: as §1
[15] = system: A2780; test: Cytotoxicity against human A2780 cells after 96 hrs by SRB assay; type: functional, cell-based; how it was run: as §1
[16] = system: A549; test: Induction of apoptosis in human A549 cells assessed as apoptotic effect at 20 uM after 24 to 48 hrs by trypan blue cell counting analysis; type: functional; how it was run: as §3
[17] = system: A549; test: Induction of apoptosis in human A549 cells assessed as appearance of green fluorescent cells at 20 uM after 24 to 48 hrs by acridine orange/ethidium bromide staining based fluorescence microscopy; type: functional, cell-based; how it was run: as §2
[18] = system: A549; test: Induction of apoptosis in human A549 cells assessed as apoptotic effect after 24 to 48 hrs by trypan blue cell counting analysis; type: functional; how it was run: as §3
[19] = system: A549; test: Induction of apoptosis in human A549 cells assessed as appearance of green fluorescent cells at 4 uM after 24 to 48 hrs by acridine orange/ethidium bromide staining based fluorescence microscopy; type: functional, cell-based; how it was run: as §2
[20] = system: A549; test: Induction of apoptosis in human A549 cells assessed as apoptotic effect at 4 uM after 24 to 48 hrs by trypan blue cell counting analysis; type: functional; how it was run: as §3
[21] = system: A549; test: Induction of apoptosis in human A549 cells assessed as apoptotic effect at 90 uM after 24 to 48 hrs by trypan blue cell counting analysis; type: functional; how it was run: as §3
[22] = system: A549; test: Induction of apoptosis in human A549 cells assessed as apoptotic effect at 60 uM after 24 to 48 hrs by trypan blue cell counting analysis; type: functional; how it was run: as §3
[23] = system: A549; test: Induction of apoptosis in human A549 cells assessed as appearance of green fluorescent cells at 60 uM after 24 to 48 hrs by acridine orange/ethidium bromide staining based fluorescence microscopy; type: functional, cell-based; how it was run: as §2

Row | SMILES | IC50 [1] [µmol] | IC50 [2] [µmol] | IC50 [4] [µmol] | IC50 [5] [µmol] | IC50 [6] [µmol] | IC50 [7] [µmol] | IC50 [9] [µmol] | IC50 [11] [µmol] | IC50 [12] [µmol] | IC50 [13] [µmol] | IC50 [14] [µmol] | IC50 [15] [µmol] | other results
1 | CC1(C)[C@@H](OC(=O)CNCCCN)CC[C@]2(C)[C@H]3C(=O)C=C4[C@@H]5C[C@@](C)(C(=O)OCc6ccccc6)CC[C@]5(C)CC[C@@]4(C)[C@]3(C)CC[C@@H]12 | 1.96 | 4.74 | 4.96 | 2.07 | 2.99 | 5.14 |  |  |  |  |  |  | Activity [3]: Active; Activity [8]: 80.57%
2 | CC1(C)[C@H](O)CC[C@]2(C)[C@H]3C(=O)C=C4[C@@H]5C[C@@](C)(C(=O)O)CC[C@]5(C)CC[C@@]4(C)[C@]3(C)CC[C@@H]12 | > 30 | > 30 | > 30 |  | > 30 | > 30 | > 30 | > 30 | > 30 | > 30 | > 30 |  | IC50 [10]: > 30 µmol
3 | COC(=O)[C@@]1(C)CC[C@]2(C)CC[C@]3(C)C(=CC(=O)[C@@H]4[C@@]5(C)CC/C(=N\O)C(C)(C)[C@@H]5CC[C@]43C)[C@@H]2C1 | 13.56 | 17.4 | 10.46 | 17.18 | 18.34 | 18.93 |  | 15.95 |  | 13 |  | 6.18 | Activity [16]: 32.43%; Activity [17]: Active
4 | COC(=O)[C@@]1(C)CC[C@]2(C)CC[C@]3(C)C(=CC(=O)[C@@H]4[C@@]5(C)CC/C(=N\OC(=O)[C@H](C)NC(=O)OC(C)(C)C)C(C)(C)[C@@H]5CC[C@]43C)[C@@H]2C1 | 14.12 | 15.83 | 19.1 | 15.47 | 18.99 | 16.49 |  | 15.17 |  | 14.61 |  | 12.03 | Activity [18]: 68.54%; Activity [17]: Active
5 | COC(=O)[C@@]1(C)CC[C@]2(C)CC[C@]3(C)C(=CC(=O)[C@@H]4[C@@]5(C)CC[C@@H](N)C(C)(C)[C@@H]5CC[C@]43C)[C@@H]2C1 | 2.44 | 3.33 | 3.21 | 2.33 | 3.3 | 2.74 |  | 2.55 |  | 2.84 |  | 3.42 | Activity [19]: Active; Activity [20]: 64.88%
6 | COC(=O)[C@@]1(C)CC[C@]2(C)CC[C@]3(C)C(=CC(=O)[C@@H]4[C@@]5(C)CC[C@H](NC(=O)[C@H](C)N)C(C)(C)[C@@H]5CC[C@]43C)[C@@H]2C1 | 4.46 | 5.38 | 6.44 | 4.46 | 5.82 | 5.55 |  | 5.08 |  | 5.25 |  | 5.39 | Activity [3]: Active; Activity [8]: 56.77%
7 | CC1(C)[C@@H](O)CC[C@]2(C)[C@H]3C(=O)C=C4[C@@H]5C[C@@](C)(C(=O)O)CC[C@]5(C)CC[C@@]4(C)[C@]3(C)CC[C@@H]12 [ENOXOLONE] |  |  |  |  |  |  |  |  |  |  |  |  | Activity [21]: 73.73%
8 | COC(=O)[C@@]1(C)CC[C@]2(C)CC[C@]3(C)C(=CC(=O)[C@@H]4[C@@]5(C)CC[C@H](N)C(C)(C)[C@@H]5CC[C@]43C)[C@@H]2C1 | 2.36 | 2.51 | 2.56 | 2.45 | 2.74 | 2.52 |  | 2.47 |  | 2.62 |  | 3.32 | Activity [19]: Active; Activity [20]: 74.21%
9 | CCOC(=O)[C@@]1(C)CC[C@]2(C)CC[C@]3(C)C(=CC(=O)[C@@H]4[C@@]5(C)C[C@H](F)[C@@H](O)C(C)(C)[C@@H]5CC[C@]43C)[C@@H]2C1 | > 30 | > 30 | > 30 |  | > 30 | > 30 | > 30 | > 30 | 24.72 |  | > 30 |  | Activity [22]: 80.32%; Activity [23]: Active
10 | CC1(C)C(=O)CC[C@]2(C)[C@H]3C(=O)C=C4[C@@H]5C[C@@](C)(C(=O)O)CC[C@]5(C)CC[C@@]4(C)[C@]3(C)CC[C@@H]12 | > 30 | > 30 | > 30 |  | > 30 | > 30 | > 30 | > 30 | > 30 | > 30 | > 30 |  | IC50 [10]: > 30 µmol
